For one compound, T/C and MST results are on record in ChEMBL document CHEMBL1122504, “Heterocyclic Quinones. 4. A new highly cytotoxic drug: 6,7-bis(1-aziridinyl)-5,8-quinazolinedione” (1983).

In assay [1] the test system is P388. Kind of assay: MST of treated animal over control when administered at a dose of 10 mg/kg perorally on Q01Dx07 treatment schedule. The assay is classed as functional, Mus musculus. As to conditions: route oral. The method in brief: (§1)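 P388 leukaemia: DBA/2 mice inoculated with 10^6 cells on day 0; treatment began day 1 at the stated route and schedule. Drug was dissolved in 0.15 M NaCl saline. The read-out was median survival time (MST, days), with toxicity taken as survivors on day 5. T/C% = treated MST/control MST × 100; ≥125% is considered significant.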

Assay [2] deals with P388. As to the kind of experiment: Median survival time of P388 lymphocytic leukemia cell line after a dose of 5 mg/kg administered intraperitoneally on Q01Dx09 treatment schedule. As to conditions: route intraperitoneal. The assay is classed as functional, Mus musculus. The method in brief:
as §1

`O=C1C(N2CC2)=C(N2CC2)C(=O)c2ncncc21`: in assay [1], the T/C was 100%. Further, the MST in assay [2] is 10.4 days.

By T/C is commonly meant the result in the treated group divided by that in the control group, in per cent.
